This is an account of results in ChEMBL document CHEMBL1155527 (J Med Chem, 2010).

≈ marks a conversion by molar mass, not a printed value. Where only a bound is given, the exact number is not on record here.

Data set [1] is described as follows: Solubility in ammonium acetate buffer at pH 7.4 by pseudothermodynamic equilibrium assay. The data set is classed as physicochemical.
The target of data set [2] is T1, 5-hydroxytryptamine receptor 3A (Homo sapiens, UniProt P46098).
T1 sequence (P46098 whole entry): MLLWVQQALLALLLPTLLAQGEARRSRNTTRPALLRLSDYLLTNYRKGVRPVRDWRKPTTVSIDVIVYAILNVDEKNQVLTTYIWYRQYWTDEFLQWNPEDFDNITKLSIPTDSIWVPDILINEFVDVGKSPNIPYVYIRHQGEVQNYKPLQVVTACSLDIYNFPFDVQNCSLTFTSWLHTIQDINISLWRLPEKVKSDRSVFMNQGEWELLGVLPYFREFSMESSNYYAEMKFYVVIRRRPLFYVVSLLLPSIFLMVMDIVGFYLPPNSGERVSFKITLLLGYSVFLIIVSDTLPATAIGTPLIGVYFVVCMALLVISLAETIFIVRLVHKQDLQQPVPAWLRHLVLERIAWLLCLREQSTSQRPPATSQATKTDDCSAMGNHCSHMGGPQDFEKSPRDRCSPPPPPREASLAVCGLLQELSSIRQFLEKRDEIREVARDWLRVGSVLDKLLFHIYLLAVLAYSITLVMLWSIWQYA
Briefly: Antagonist activity at human 5HT3A receptor expressed in HEK293 cells by FLIPR assay.

For data set [3], the target named is Neuronal acetylcholine receptor subunit alpha-7 (Rattus norvegicus, UniProt Q05941). Kind of data set: Agonist activity at rat alpha7 nAChR expressed in rat GH4C1 cells assessed as calcium flux by FLIPR. The data set is classed as functional, cell-based, GH4-C1. The method in brief:
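Cells were loaded 40 min at 37 °C with 4 μM Fluo-4-AM in HBSS-HEPES pH 7.4 with probenecid. FLIPR Ca2+ flux was read for ~10 min after compound addition. MAX-MIN was normalized to positive control and fitted to a variable-slope sigmoid. Triplicate points from a single experiment.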
In general terms: Calcium flux is commonly read through the fluorescence of an indicator in the cells.

The target in data set [4] is CYP3A4 (Homo sapiens, UniProt P08684). Briefly: Inhibition of CYP3A4 at 3 uM by Gentest method. The data set is classed as ADME.
Sequence of CYP3A4 (Homo sapiens, UniProt P08684) (P08684 whole entry): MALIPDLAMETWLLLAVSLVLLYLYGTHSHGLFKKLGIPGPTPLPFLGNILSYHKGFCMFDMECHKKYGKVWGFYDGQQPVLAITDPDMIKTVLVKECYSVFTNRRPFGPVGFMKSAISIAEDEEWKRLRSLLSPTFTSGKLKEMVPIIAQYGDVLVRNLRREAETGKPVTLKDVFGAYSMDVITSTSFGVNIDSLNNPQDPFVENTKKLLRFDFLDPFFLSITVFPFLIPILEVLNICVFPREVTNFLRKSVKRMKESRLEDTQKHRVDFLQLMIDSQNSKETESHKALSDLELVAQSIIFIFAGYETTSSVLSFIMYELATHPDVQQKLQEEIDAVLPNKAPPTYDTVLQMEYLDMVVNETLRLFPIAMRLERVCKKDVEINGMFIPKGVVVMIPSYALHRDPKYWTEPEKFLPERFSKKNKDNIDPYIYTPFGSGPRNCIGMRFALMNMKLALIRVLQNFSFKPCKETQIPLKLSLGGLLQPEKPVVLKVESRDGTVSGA
For another data set, the target named is CYP2C9 (Homo sapiens, UniProt P11712). Kind of data set: Inhibition of CYP2C9 at 3 uM by Gentest method. The data set is classed as ADME.
Sequence of CYP2C9 (P11712 whole entry): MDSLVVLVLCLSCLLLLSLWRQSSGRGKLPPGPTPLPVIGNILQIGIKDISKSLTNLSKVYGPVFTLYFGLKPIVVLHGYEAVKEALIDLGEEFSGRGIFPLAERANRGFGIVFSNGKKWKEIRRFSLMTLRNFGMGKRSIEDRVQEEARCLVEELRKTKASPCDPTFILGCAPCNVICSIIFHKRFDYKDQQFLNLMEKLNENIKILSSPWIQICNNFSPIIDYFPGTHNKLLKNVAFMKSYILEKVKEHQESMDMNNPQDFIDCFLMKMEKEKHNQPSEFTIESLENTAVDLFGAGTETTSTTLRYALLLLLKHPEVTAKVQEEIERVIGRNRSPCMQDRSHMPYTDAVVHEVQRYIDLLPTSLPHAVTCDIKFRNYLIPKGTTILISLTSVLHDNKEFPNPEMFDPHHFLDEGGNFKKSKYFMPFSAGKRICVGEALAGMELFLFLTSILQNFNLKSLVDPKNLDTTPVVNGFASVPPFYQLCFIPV
In data set [5] the test system is CYP3A4. Briefly: Metabolic stability assessed as compound remaining after 1 hr in presence of human CYP3A4. To be noted: read-out: Stability. The class given is ADME.
Data set [6] can be described thus: Selectivity ratio of EC50 for human alpha1 nAChR to EC50 for rat alpha7 nAChR.
The nature of data set [7]: Selectivity ratio of EC50 for human alpha3 nAChR to EC50 for rat alpha7 nAChR.
Another data set deals with CYP2D6 (Homo sapiens, UniProt P10635). Kind of data set: Inhibition of CYP2D6 at 3 uM by Gentest method. The class given is ADME.
Sequence of CYP2D6 (P10635 whole entry): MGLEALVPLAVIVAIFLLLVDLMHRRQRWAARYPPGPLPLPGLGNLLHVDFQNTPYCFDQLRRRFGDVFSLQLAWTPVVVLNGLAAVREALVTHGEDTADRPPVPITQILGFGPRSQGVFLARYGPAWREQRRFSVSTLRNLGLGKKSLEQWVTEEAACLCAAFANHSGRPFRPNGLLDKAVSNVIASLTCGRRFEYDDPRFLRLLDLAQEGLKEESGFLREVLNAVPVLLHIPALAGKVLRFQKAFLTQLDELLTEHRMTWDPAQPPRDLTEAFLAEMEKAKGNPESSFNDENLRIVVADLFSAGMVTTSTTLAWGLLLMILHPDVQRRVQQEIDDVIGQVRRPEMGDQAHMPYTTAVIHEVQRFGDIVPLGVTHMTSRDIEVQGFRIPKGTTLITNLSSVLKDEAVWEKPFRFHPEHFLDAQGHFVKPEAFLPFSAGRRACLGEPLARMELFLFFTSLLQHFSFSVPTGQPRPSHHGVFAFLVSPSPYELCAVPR
Data set [8] in a line: Intrinsic clearance in rat liver microsomes by LC-MS/MS analysis. The class given is ADME, Microsome. In outline: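 Rat liver microsomes (0.633 mg/mL protein in 0.1 M potassium phosphate pH 7.4 with EDTA) were incubated with test compound and NADPH regenerating agent for 15 min at 37 °C, against a time-0 control, in duplicate. Reactions were quenched with cold acetonitrile, centrifuged, and supernatants analyzed by LC-MS.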
In general terms: Liver microsomes are vesicles of endoplasmic reticulum, rich in cytochrome P450 enzymes.

Sequence of Neuronal acetylcholine receptor subunit alpha-7 (Q05941 whole entry): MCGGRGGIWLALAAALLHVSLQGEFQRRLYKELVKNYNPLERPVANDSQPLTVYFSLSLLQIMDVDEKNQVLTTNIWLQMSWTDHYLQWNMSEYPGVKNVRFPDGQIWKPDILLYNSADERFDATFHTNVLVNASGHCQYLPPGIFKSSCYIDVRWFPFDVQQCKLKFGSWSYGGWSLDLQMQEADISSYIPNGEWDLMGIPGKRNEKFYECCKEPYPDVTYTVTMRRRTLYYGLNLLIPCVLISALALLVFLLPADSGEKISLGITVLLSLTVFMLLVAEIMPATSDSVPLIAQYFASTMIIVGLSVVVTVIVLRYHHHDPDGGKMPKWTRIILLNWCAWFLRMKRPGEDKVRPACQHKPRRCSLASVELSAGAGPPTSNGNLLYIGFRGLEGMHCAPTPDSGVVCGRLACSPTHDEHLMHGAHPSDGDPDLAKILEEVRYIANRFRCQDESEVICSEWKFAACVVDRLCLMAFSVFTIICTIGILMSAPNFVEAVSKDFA

Turning to `O=C(NCCCCN1CCCCC1)Nc1ccc(-c2ccccc2F)cc1`, in data set [1], the thermodynamic solubility (as a rule, the concentration in solution at equilibrium with solid) turned out to be 95 µM (≈ 35.1 µg/mL). For the same compound, half-maximal inhibition in data set [2] (IC50) required 5700 nM. Further, the EC50 (in general, the midpoint of the concentration-response curve) in [3] turned out to be 130 nM. Further, the inhibition (commonly the relative decrease from the control value, in per cent) at 3 µM at CYP3A4 [4] is -17%; against CYP2C9, -1%. For the same compound, the remaining at 1 h in the data set on CYP3A4 [5] stood at 88%. Moreover, the Ratio EC50 was determined as 8.2 in data set [6] and 1.2 in [7].

On to `O=C(NCCCCN1CCCCC1)Nc1ccc(-c2ccccc2)nc1`, for which the thermodynamic solubility in data set [1] came to 193 µM (≈ 68 µg/mL). Moreover, the IC50 (as a rule, the point on the concentration scale where inhibition reaches its midpoint) in data set [2] was > 30000 nM. The EC50 in data set [3] turned out to be 120 nM. Moreover, the values for the inhibition at 3 µM on CYP3A4 [4], on CYP2C9 and against CYP2D6 were -21%, -4% and 6%, respectively. Moreover, the remaining at 1 h with CYP3A4 [5] was found to be 100%. Also, the Ratio EC50 is > 30 in data set [6] and 10.1 in [7]. Further, the intrinsic clearance (microsomal CLint) (usually a measure of how fast metabolising enzymes remove a compound, apart from limits set by blood flow) in data set [8] came to 18 µL/min/mg.

In data set [1], `O=C(NCCCCN1CCCCC1)Nc1ccc(-c2ccccc2F)nc1` registered a thermodynamic solubility of 196 µM (≈ 72.6 µg/mL). In addition, in data set [2], the IC50 was > 30000 nM. Besides, the EC50 in data set [3] came to 150 nM. Also, the values for the inhibition at 3 µM on CYP3A4 [4] and at CYP2C9 were -3% and -10%, respectively. In the data set on CYP3A4 [5], the remaining at 1 h came out at 100%. In addition, the Ratio EC50 is > 30 in data set [6] and 5.6 in data set [7].

Compound `O=C(NCCCCN1CCCCC1)Nc1ccc(-c2ccccn2)nc1` returned a solubility (thermodynamic) in [1] of 171 µM (≈ 60.4 µg/mL). Moreover, the IC50 in [2] is > 30000 nM. In [3], the EC50 came out at 390 nM. Moreover, the inhibition at 3 µM on CYP3A4 [4] was 0%; against CYP2C9 it was -3%; against CYP2D6, 22%. The remaining at 1 h in the data set with CYP3A4 [5] was found to be 100%. The results for the Ratio EC50 in data set [6] and in [7] were > 30 and 9.88, respectively.

`O=C(CCCCCN1CCCCC1)Nc1ccc(-c2cccnc2)cc1`: in data set [3], the EC50 was found to be 890 nM.

Regarding `COc1ccccc1-c1ccc(NC(=O)NCCCCN2CCCCC2)cc1`, the solubility (thermodynamic) in data set [1] came out at 114 µM (≈ 43.5 µg/mL). This compound yielded an IC50 in [2] of 7800 nM. The 50% effective concentration (EC50) in [3] came to 140 nM. Moreover, the inhibition at 3 µM against CYP3A4 [4] is 5%; on CYP2C9, -2%. In the data set on CYP3A4 [5], the remaining at 1 h worked out at 100%. The Ratio EC50 in [6] was 7.7; in data set [7], 1.1.

`O=C(NCCCCN1CCCCC1)Nc1ccc(-c2ccccc2)cc1`: the thermodynamic solubility in data set [1] stood at 108 µM (≈ 38 µg/mL). The IC50 in data set [2] was 7900 nM. Besides, the EC50 in data set [3] worked out at 260 nM. In addition, the inhibition at 3 µM against CYP2C9 worked out at 2%. Moreover, the remaining at 1 h with CYP3A4 [5] turned out to be 100%. For the same compound, the Ratio EC50 is > 30 in data set [6] and 2.8 in data set [7].

`O=C(NCCCCN1CCCCC1)Nc1ccc(-c2ccccn2)cc1` gave a solubility (thermodynamic) in data set [1] of 153 µM (≈ 53.9 µg/mL). Further, the IC50 in [2] is > 30000 nM. Also, the EC50 in data set [3] was 130 nM. Besides, the inhibition at 3 µM is -2% at CYP3A4 [4], 0% at CYP2C9 and 15% against CYP2D6. Also, the remaining at 1 h in the data set on CYP3A4 [5] was found to be 97%. The Ratio EC50 in data set [6] is > 30; in [7] it was 5.

On to `O=C(CCCCN1CCCCC1)Nc1ccc(-c2cccnc2)cc1`, for which the concentration for a half-maximal effect (EC50) in [3] is 350 nM.

For `O=C(NCCCCN1CCOCC1)Nc1ccc(-c2cccnc2)cc1`, in [3], the EC50 was found to be 490 nM.

For the compound `O=C(NCCCCN1CCCCC1)Nc1ccc(-c2cccnc2)cc1`, in data set [3], the 50% effective concentration (EC50) was 120 nM.

`O=C(NCCCCN1CCCCC1)Nc1ccc(-c2ccc(F)cc2)cc1` came in with a solubility (thermodynamic) in data set [1] of 20 µM (≈ 7.39 µg/mL). The same compound displayed an IC50 in [2] of 5800 nM. Further, the figures for the inhibition at 3 µM on CYP3A4 [4] and on CYP2C9 were -13% and -16%, respectively. Further, in the data set on CYP3A4 [5], the remaining at 1 h came to 100%. In addition, the Ratio EC50 in data set [6] came to 8; in data set [7], 1.7.

Consider `O=C(NCCCCN1CCCCC1)Nc1ccc(-c2ccc(F)nc2)cc1`, for which the solubility (thermodynamic) in data set [1] was found to be 158 µM (≈ 58.5 µg/mL). In data set [2], the IC50 was > 30000 nM. The EC50 in data set [3] was 120 nM. The inhibition at 3 µM against CYP3A4 [4] is -22%; on CYP2C9, -18%. Further, in the data set with CYP3A4 [5], the remaining at 1 h came to 100%. The Ratio EC50 in data set [6] is > 30; in data set [7], 1.2.

In data set [1], `O=C(NCCCCN1CCCCC1)Nc1ccc(-c2ccc(F)nc2)nc1` displayed a solubility (thermodynamic) of 205 µM (≈ 76.1 µg/mL). The IC50 in [2] is > 30000 nM. The EC50 in data set [3] was 530 nM. Further, the values for the inhibition at 3 µM against CYP3A4 [4], against CYP2C9 and at CYP2D6 were -19%, -10% and 8%, respectively. Further, the remaining at 1 h in the data set with CYP3A4 [5] was 100%. The Ratio EC50 in data set [6] and in [7] was > 30 each time.

In data set [1], `COc1ccccc1-c1ccc(NC(=O)NCCCCN2CCCCC2)cn1` showed a solubility (thermodynamic) of 174 µM (≈ 66.6 µg/mL). The IC50 in data set [2] is > 30000 nM. Moreover, in data set [3], the EC50 worked out at 230 nM. Also, the inhibition at 3 µM on CYP3A4 [4] is 8%; on CYP2C9, 6%; at CYP2D6, 8%. Further, the remaining at 1 h in the data set with CYP3A4 [5] is 88%. For the same compound, the results for the Ratio EC50 in [6] and in data set [7] were > 30 and 3.9, respectively.
